In ChEMBL document CHEMBL4689842, “EUbOPEN Chemogenomics Library wave 1” (2021):

System: HEK-293T
Assay: Multiplex assay against HEK293T;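 on Population Tubulin-Different-Phenotype (%): share of the cells with healthy nuclei that show this phenotype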
Type: toxicity, cell-based
Settings: human
Summary of the method: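 Tubulin, mitochondrial-mass and membrane-permeability phenotypes are per cents of healthy-nucleus cells. Cells were gated by CellPathfinder machine learning into Hoechst high-intensity objects or normal cells, normal cells into healthy, pyknosed or fragmented nuclei, and pyknosed cells into mitotic or apoptotic. Before that, live cells stained at seeding with Hoechst33342, BioTracker Green Microtubule Cytoskeleton Dye, MitoTracker Red and Annexin V Alexa Fluor 680 were imaged on a CQ1 microscope at 37°C and 5% CO2 after compound addition.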

[1] = 12 h, 1 µM, compound concentration 1 uM, replicate 1
[2] = 12 h, 1 µM, compound concentration 1 uM, replicate 2
[3] = 12 h, 10 µM, compound concentration 10 uM, replicate 1
[4] = 12 h, 10 µM, compound concentration 10 uM, replicate 2
[5] = 24 h, 1 µM, compound concentration 1 uM, replicate 1
[6] = 24 h, 1 µM, compound concentration 1 uM, replicate 2
[7] = 24 h, 10 µM, compound concentration 10 uM, replicate 1
[8] = 24 h, 10 µM, compound concentration 10 uM, replicate 2
[9] = 48 h, 1 µM, compound concentration 1 uM, replicate 1
[10] = 48 h, 1 µM, compound concentration 1 uM, replicate 2
[11] = 48 h, 10 µM, compound concentration 10 uM, replicate 1
[12] = 48 h, 10 µM, compound concentration 10 uM, replicate 2

Cc1nc(-c2ccc(-c3ccc(C(=O)N4CCc5cc6c(cc54)C4(CCN(C)CC4)CO6)cc3)c(C)c2)no1 [SB-224289]
Population Apoptotic (%) [1]: 59% | Population Fragmented Nuclei (%) [1]: 17% | Population Hoechst High Intensity Objects (%) [1]: 14% | Population Membrane Permeable-Phenotype (%) [1]: 2% | Population Mitochondria Different-Phenotype (%) [1]: 94% | Population Mitotic Cells (%) [1]: 40% | Population Normal (%) [1]: 85% | Population Pyknosed Nuclei (%) [1]: 48% | Population Tubulin-Different-Phenotype (%) [1]: 82% | Total Cell Count [1]: 225 | Population Apoptotic (%) [2]: 24% | Population Fragmented Nuclei (%) [2]: 4% | Population Healthy Nuclei (%) [2]: 34% | Population Hoechst High Intensity Objects (%) [2]: 3% | Population Membrane Permeable-Phenotype (%) [2]: 12% | Population Mitochondria Different-Phenotype (%) [2]: 75% | Population Mitotic Cells (%) [2]: 75% | Population Normal (%) [2]: 96% | Population Pyknosed Nuclei (%) [2]: 60% | Population Tubulin-Different-Phenotype (%) [2]: 66% | Total Cell Count [2]: 194 | Population Apoptotic (%) [3]: 87% | Population Fragmented Nuclei (%) [3]: 8% | Population Healthy Nuclei (%) [3]: 22% | Population Hoechst High Intensity Objects (%) [3]: 15% | Population Membrane Permeable-Phenotype (%) [3]: 0% | Population Mitochondria Different-Phenotype (%) [3]: 98% | Population Mitotic Cells (%) [3]: 12% | Population Normal (%) [3]: 84% | Population Pyknosed Nuclei (%) [3]: 68% | Population Tubulin-Different-Phenotype (%) [3]: 98% | Total Cell Count [3]: 320 | Population Apoptotic (%) [4]: 88% | Population Fragmented Nuclei (%) [4]: 3% | Population Healthy Nuclei (%) [4]: 16% | Population Hoechst High Intensity Objects (%) [4]: 9% | Population Membrane Permeable-Phenotype (%) [4]: 4% | Population Mitochondria Different-Phenotype (%) [4]: 95% | Population Mitotic Cells (%) [4]: 11% | Population Normal (%) [4]: 90% | Population Pyknosed Nuclei (%) [4]: 80% | Population Tubulin-Different-Phenotype (%) [4]: 85% | Total Cell Count [4]: 141 | Population Apoptotic (%) [5]: 67% | Population Fragmented Nuclei (%) [5]: 17% | Population Healthy Nuclei (%) [5]: 35% | Population Hoechst High Intensity Objects (%) [5]: 10% | Population Membrane Permeable-Phenotype (%) [5]: 1% | Population Mitochondria Different-Phenotype (%) [5]: 89% | Population Mitotic Cells (%) [5]: 32% | Population Normal (%) [5]: 89% | Population Pyknosed Nuclei (%) [5]: 46% | Population Tubulin-Different-Phenotype (%) [5]: 63% | Total Cell Count [5]: 231 | Population Apoptotic (%) [6]: 33% | Population Fragmented Nuclei (%) [6]: 4% | Population Healthy Nuclei (%) [6]: 46% | Population Hoechst High Intensity Objects (%) [6]: 3% | Population Membrane Permeable-Phenotype (%) [6]: 5% | Population Mitochondria Different-Phenotype (%) [6]: 73% | Population Mitotic Cells (%) [6]: 66% | Population Normal (%) [6]: 96% | Population Pyknosed Nuclei (%) [6]: 48% | Population Tubulin-Different-Phenotype (%) [6]: 73% | Total Cell Count [6]: 232 | Population Apoptotic (%) [7]: 92% | Population Fragmented Nuclei (%) [7]: 8% | Population Healthy Nuclei (%) [7]: 13% | Population Hoechst High Intensity Objects (%) [7]: 18% | Population Membrane Permeable-Phenotype (%) [7]: 2% | Population Mitochondria Different-Phenotype (%) [7]: 100% | Population Mitotic Cells (%) [7]: 7% | Population Normal (%) [7]: 81% | Population Pyknosed Nuclei (%) [7]: 77% | Population Tubulin-Different-Phenotype (%) [7]: 100% | Total Cell Count [7]: 316 | Population Apoptotic (%) [8]: 97% | Population Fragmented Nuclei (%) [8]: 5% | Population Healthy Nuclei (%) [8]: 24% | Population Hoechst High Intensity Objects (%) [8]: 12% | Population Membrane Permeable-Phenotype (%) [8]: 0% | Population Mitotic Cells (%) [8]: 2% | Population Normal (%) [8]: 88% | Population Pyknosed Nuclei (%) [8]: 70% | Population Tubulin-Different-Phenotype (%) [8]: 93% | Total Cell Count [8]: 150 | Population Apoptotic (%) [9]: 76% | Population Fragmented Nuclei (%) [9]: 21% | Population Healthy Nuclei (%) [9]: 48% | Population Hoechst High Intensity Objects (%) [9]: 12% | Population Membrane Permeable-Phenotype (%) [9]: 0% | Population Mitochondria Different-Phenotype (%) [9]: 67% | Population Mitotic Cells (%) [9]: 23% | Population Normal (%) [9]: 87% | Population Pyknosed Nuclei (%) [9]: 30% | Population Tubulin-Different-Phenotype (%) [9]: 53% | Total Cell Count [9]: 261 | Population Apoptotic (%) [10]: 25% | Population Fragmented Nuclei (%) [10]: 4% | Population Healthy Nuclei (%) [10]: 72% | Population Hoechst High Intensity Objects (%) [10]: 4% | Population Membrane Permeable-Phenotype (%) [10]: 2% | Population Mitochondria Different-Phenotype (%) [10]: 45% | Population Mitotic Cells (%) [10]: 75% | Population Normal (%) [10]: 95% | Population Pyknosed Nuclei (%) [10]: 22% | Population Tubulin-Different-Phenotype (%) [10]: 56% | Total Cell Count [10]: 371 | Population Apoptotic (%) [11]: 92% | Population Fragmented Nuclei (%) [11]: 13% | Population Healthy Nuclei (%) [11]: 10% | Population Hoechst High Intensity Objects (%) [11]: 26% | Population Membrane Permeable-Phenotype (%) [11]: 7% | Population Mitochondria Different-Phenotype (%) [11]: 100% | Population Mitotic Cells (%) [11]: 7% | Population Normal (%) [11]: 73% | Population Pyknosed Nuclei (%) [11]: 75% | Population Tubulin-Different-Phenotype (%) [11]: 82% | Total Cell Count [11]: 363 | Population Apoptotic (%) [12]: 100% | Population Fragmented Nuclei (%) [12]: 5% | Population Healthy Nuclei (%) [12]: 28% | Population Hoechst High Intensity Objects (%) [12]: 17% | Population Membrane Permeable-Phenotype (%) [12]: 6% | Population Mitochondria Different-Phenotype (%) [12]: 96% | Population Mitotic Cells (%) [12]: 0% | Population Normal (%) [12]: 82% | Population Pyknosed Nuclei (%) [12]: 66% | Population Tubulin-Different-Phenotype (%) [12]: 57% | Total Cell Count [12]: 139

C[C@@H](NCCCc1cccc(C(F)(F)F)c1)c1cccc2ccccc12.Cl [CINACALCET HYDROCHLORIDE]
Population Apoptotic (%) [1]: 48% | Population Fragmented Nuclei (%) [1]: 4% | Population Healthy Nuclei (%) [1]: 49% | Population Hoechst High Intensity Objects (%) [1]: 8% | Population Membrane Permeable-Phenotype (%) [1]: 2% | Population Mitochondria Different-Phenotype (%) [1]: 90% | Population Mitotic Cells (%) [1]: 51% | Population Normal (%) [1]: 91% | Population Pyknosed Nuclei (%) [1]: 46% | Population Tubulin-Different-Phenotype (%) [1]: 72% | Total Cell Count [1]: 382 | Population Apoptotic (%) [2]: 16% | Population Fragmented Nuclei (%) [2]: 7% | Population Healthy Nuclei (%) [2]: 32% | Population Hoechst High Intensity Objects (%) [2]: 3% | Population Membrane Permeable-Phenotype (%) [2]: 6% | Population Mitochondria Different-Phenotype (%) [2]: 51% | Population Mitotic Cells (%) [2]: 83% | Population Normal (%) [2]: 96% | Population Pyknosed Nuclei (%) [2]: 60% | Population Tubulin-Different-Phenotype (%) [2]: 67% | Total Cell Count [2]: 158 | Population Apoptotic (%) [3]: 87% | Population Fragmented Nuclei (%) [3]: 12% | Population Healthy Nuclei (%) [3]: 13% | Population Hoechst High Intensity Objects (%) [3]: 19% | Population Membrane Permeable-Phenotype (%) [3]: 0% | Population Mitochondria Different-Phenotype (%) [3]: 95% | Population Mitotic Cells (%) [3]: 12% | Population Normal (%) [3]: 80% | Population Pyknosed Nuclei (%) [3]: 74% | Population Tubulin-Different-Phenotype (%) [3]: 95% | Total Cell Count [3]: 195 | Population Apoptotic (%) [4]: 80% | Population Fragmented Nuclei (%) [4]: 3% | Population Healthy Nuclei (%) [4]: 11% | Population Hoechst High Intensity Objects (%) [4]: 4% | Population Mitotic Cells (%) [4]: 19% | Population Normal (%) [4]: 95% | Population Pyknosed Nuclei (%) [4]: 84% | Population Tubulin-Different-Phenotype (%) [4]: 90% | Total Cell Count [4]: 193 | Population Apoptotic (%) [5]: 40% | Population Healthy Nuclei (%) [5]: 61% | Population Hoechst High Intensity Objects (%) [5]: 7% | Population Membrane Permeable-Phenotype (%) [5]: 1% | Population Mitochondria Different-Phenotype (%) [5]: 77% | Population Mitotic Cells (%) [5]: 59% | Population Normal (%) [5]: 92% | Population Pyknosed Nuclei (%) [5]: 30% | Population Tubulin-Different-Phenotype (%) [5]: 63% | Total Cell Count [5]: 417 | Population Apoptotic (%) [6]: 28% | Population Fragmented Nuclei (%) [6]: 8% | Population Healthy Nuclei (%) [6]: 48% | Population Hoechst High Intensity Objects (%) [6]: 4% | Population Membrane Permeable-Phenotype (%) [6]: 6% | Population Mitochondria Different-Phenotype (%) [6]: 47% | Population Mitotic Cells (%) [6]: 71% | Population Normal (%) [6]: 95% | Population Pyknosed Nuclei (%) [6]: 43% | Population Tubulin-Different-Phenotype (%) [6]: 60% | Total Cell Count [6]: 201 | Population Apoptotic (%) [7]: 87% | Population Fragmented Nuclei (%) [7]: 15% | Population Healthy Nuclei (%) [7]: 15% | Population Hoechst High Intensity Objects (%) [7]: 19% | Population Membrane Permeable-Phenotype (%) [7]: 3% | Population Mitotic Cells (%) [7]: 12% | Population Normal (%) [7]: 80% | Population Pyknosed Nuclei (%) [7]: 68% | Population Tubulin-Different-Phenotype (%) [7]: 96% | Total Cell Count [7]: 227 | Population Apoptotic (%) [8]: 86% | Population Fragmented Nuclei (%) [8]: 4% | Population Healthy Nuclei (%) [8]: 18% | Population Hoechst High Intensity Objects (%) [8]: 8% | Population Membrane Permeable-Phenotype (%) [8]: 6% | Population Mitochondria Different-Phenotype (%) [8]: 100% | Population Mitotic Cells (%) [8]: 13% | Population Normal (%) [8]: 91% | Population Pyknosed Nuclei (%) [8]: 76% | Population Tubulin-Different-Phenotype (%) [8]: 84% | Total Cell Count [8]: 198 | Population Apoptotic (%) [9]: 27% | Population Fragmented Nuclei (%) [9]: 7% | Population Healthy Nuclei (%) [9]: 79% | Population Membrane Permeable-Phenotype (%) [9]: 1% | Population Mitochondria Different-Phenotype (%) [9]: 43% | Population Mitotic Cells (%) [9]: 72% | Population Pyknosed Nuclei (%) [9]: 12% | Population Tubulin-Different-Phenotype (%) [9]: 48% | Total Cell Count [9]: 730 | Population Apoptotic (%) [10]: 21% | Population Fragmented Nuclei (%) [10]: 3% | Population Healthy Nuclei (%) [10]: 74% | Population Hoechst High Intensity Objects (%) [10]: 5% | Population Membrane Permeable-Phenotype (%) [10]: 9% | Population Mitochondria Different-Phenotype (%) [10]: 23% | Population Mitotic Cells (%) [10]: 78% | Population Normal (%) [10]: 94% | Population Pyknosed Nuclei (%) [10]: 22% | Population Tubulin-Different-Phenotype (%) [10]: 57% | Total Cell Count [10]: 266 | Population Apoptotic (%) [11]: 90% | Population Fragmented Nuclei (%) [11]: 24% | Population Healthy Nuclei (%) [11]: 12% | Population Hoechst High Intensity Objects (%) [11]: 18% | Population Membrane Permeable-Phenotype (%) [11]: 0% | Population Mitochondria Different-Phenotype (%) [11]: 100% | Population Mitotic Cells (%) [11]: 9% | Population Normal (%) [11]: 81% | Population Pyknosed Nuclei (%) [11]: 63% | Population Tubulin-Different-Phenotype (%) [11]: 86% | Total Cell Count [11]: 216 | Population Apoptotic (%) [12]: 89% | Population Fragmented Nuclei (%) [12]: 6% | Population Healthy Nuclei (%) [12]: 18% | Population Hoechst High Intensity Objects (%) [12]: 9% | Population Membrane Permeable-Phenotype (%) [12]: 8% | Population Mitochondria Different-Phenotype (%) [12]: 94% | Population Mitotic Cells (%) [12]: 10% | Population Normal (%) [12]: 90% | Population Pyknosed Nuclei (%) [12]: 75% | Population Tubulin-Different-Phenotype (%) [12]: 70% | Total Cell Count [12]: 203
